# Assay outcomes as filed in PubChem BioAssay.
# A selection: hits, their analogues and other compounds. The true share with any hit is near 2.5%.
# SENP8 block-1: human SENP8 protease inhibitors, primary screen, biochemical, fluorescence, Nedd8 protein substrate, uHTS | recombinant SENP8 | inhibition, % at 20 µM | hit rate 0.64% among 360,000 | AID 602440, 2012; in the data active = inhibition mostly above about 40%, no sharp cut-off; inactive = mostly below about 27%
# Target sequence (Q96LD8 whole entry, looked up): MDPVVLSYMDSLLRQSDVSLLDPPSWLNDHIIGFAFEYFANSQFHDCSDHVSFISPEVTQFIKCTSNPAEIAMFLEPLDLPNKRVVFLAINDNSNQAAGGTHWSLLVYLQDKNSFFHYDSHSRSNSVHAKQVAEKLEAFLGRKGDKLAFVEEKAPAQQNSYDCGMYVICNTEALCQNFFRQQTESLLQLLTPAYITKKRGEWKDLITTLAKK
# SENP1 FRET inh: human SENP1 catalytic domain inhibitors, primary screen, biochemical, FRET, uHTS | Sentrin-specific protease 1 (Homo sapiens), Q9P0U3 | recombinant SENP1 catalytic domain, CyPet-SUMO1-YPet FRET cleavage | inhibition, % at 10 µM | hit rate 0.21% among 360,000 | AID 624204, 2012;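 active = inhibition at least 30% at 10 µM, raw YFP signal under a set limit, fluorescence ratio 0.5 to 1.5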;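 note: 0% = enzyme with DMSO and 100% = no enzyme wells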
#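 Material – human SENP1 catalytic domain · Input – SENP1 enzyme, 20 pM final · Compound dosing – single concentration of 10 µM compound, 0.5% DMSO final · Timing – enzyme reaction for 50 min at room temperature, dark · Measured by – FRET fluorescence in CFP and YFP emission channels · Control set – no-enzyme wells low, DMSO-plus-enzyme wells high control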
# SENP8 block-2: SENP8 protease inhibitors, primary screen, biochemical, luminescence | Sentrin-specific protease 8 (Homo sapiens), Q96LD8 | purified SENP8, Z-RLRGG-aminoluciferin cleavage | inhibition, % at 10 µM | hit rate 1.2% among 330,000 | AID 2540, 2010; in the data active = inhibition above about 50%
# SENP7 inh: SENP7 protease inhibitors, primary screen, biochemical, luminescence, uHTS | Sentrin-specific protease 7 (Homo sapiens), Q9BQF6 | recombinant SENP7, Z-RLRGG-aminoluciferin luminescence, 40 min | inhibition, % at 5 µM | hit rate 1.5% among 330,000 | AID 434973, 2010;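 active = inhibition above about 50% at the single test dose, limit read from the data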;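 note: plate controls were DMSO with enzyme for no effect and no enzyme buffer wells for full effect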
# Target sequence (Q9BQF6 706-1050 limits assumed): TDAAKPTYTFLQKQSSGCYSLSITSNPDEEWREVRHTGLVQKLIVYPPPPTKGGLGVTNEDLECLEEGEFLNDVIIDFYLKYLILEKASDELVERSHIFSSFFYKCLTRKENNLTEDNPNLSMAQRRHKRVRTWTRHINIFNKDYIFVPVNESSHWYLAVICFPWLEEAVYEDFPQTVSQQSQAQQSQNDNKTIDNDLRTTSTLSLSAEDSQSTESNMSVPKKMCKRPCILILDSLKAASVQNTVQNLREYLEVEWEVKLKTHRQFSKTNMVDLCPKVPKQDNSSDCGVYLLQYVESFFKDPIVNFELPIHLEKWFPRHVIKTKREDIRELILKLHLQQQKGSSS
# SENP6 inh: SENP6 protease inhibitors, primary screen, biochemical, luminescence, uHTS | Sentrin-specific protease 6 (Homo sapiens), Q9GZR1 | Recombinant SENP6 catalytic domain, aminoluciferin luminescence | inhibition, % at 10 µM | hit rate 1.8% among 330,000 | AID 2599, 2010;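 active = inhibition above about 50% at the single tested dose, limit read from the data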;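 note: plate controls were DMSO wells with enzyme for no effect and DMSO wells lacking enzyme for full effect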
# SENP8 conf: human SENP8 protease inhibitors, confirmation, biochemical, Nedd8 protein substrate, single concentration. purified SENP8, Nedd8-AMC/pro-Nedd8 cleavage fluorescence, 30 min. shares compounds with SENP8 block-1. hit rate 15% among 1,400. AID 624319, 2012. inhibition, % at 25 µM; in the data active = inhibition mostly above about 39%, no sharp cut-off; inactive = mostly below about 34%
# * marks the source's active call; other numbers are inactive results; . = no result shown.
SMILES,SENP8 block-1,SENP1 FRET inh,SENP8 block-2,SENP7 inh,SENP6 inh,SENP8 conf
CCCc1ccc(C(=O)NNc2ccc(F)cc2)cc1,47*,1,-14,10,-10,8
CN(CCc1ccccc1)C(c1cc2ccccc2o1)c1nnnn1C(C)(C)C (centres undefined),19,0,.,.,.,.
CNC(=O)N(c1ccccc1)c1ccccc1,43*,0,-15,-7,-18,12
COC(=O)C1SCCN1S(=O)(=O)c1ccc(Cl)cc1 (centres undefined),42*,1,-11,-3,-2,12
O=c1[nH]nc(CNc2ccc(O)cc2)c2ccccc12,114*,10,-1,49,10,26
O=C(Cn1cc([N+](=O)[O-])cn1)Nc1ccc(Cn2cc(Br)cn2)cc1,40*,1,-12,-6,-12,5
COc1ccc(N(CC(=O)N2CCc3ccccc3C2)S(C)(=O)=O)cc1Cl,5,-1,4,-1,5,.
O=C(c1cc(-c2ccccc2Cl)on1)N1CCN(C(=O)c2ccco2)CC1,43*,1,2,4,-12,18
Cc1ccc(N2CC(C(=O)OCc3nnc(-c4ccccc4)o3)CC2=O)cc1 (centres undefined),-7,0,1,3,-1,.
COc1ccc(-c2cc(=O)n(CCC#N)[nH]2)cc1,43*,3,10,28,22,40
O=C(NCc1nnnn1-c1ccc(F)cc1)c1ccc(S(=O)(=O)N2CCOCC2)cc1,13,2,.,.,.,.
O=C(NN=Cc1ccccc1C(=O)O)c1cccc(S(=O)(=O)Nc2cccc(C(F)(F)F)c2)c1,24,2,37,-6,32,.
CCOC1=NN(c2ncc(C(F)(F)F)cc2Cl)C(=O)/C1=C/N(C)C,-2,-3,-9,-8,-11,.
CSc1ccccc1NC(=O)Nc1cccc(Cl)c1Cl,5,-1,-1,1,6,.
O=C(Nc1ccc2nccnc2c1)c1cnccn1,-39,4,-21,-1,-4,.
O=C1C=C(N2CCOCC2)c2cccc3cccc1c23,19,12,.,.,.,.
COc1cccc2c1Oc1ncccc1N(C(=O)CCC(=O)NCc1cccc(C)c1)C2,10,2,7,2,-6,.
CSCC[C@H](NC(=O)N1CCn2c1nc1ccccc12)C(=O)N[C@H](Cc1ccccc1)C(=O)O,49*,-1,1,12,-1,9
CCN(CC)c1ccc(N=Cc2c(C)[nH]c3ccccc23)cc1,60*,-12,-10,0,11,8
O=C1/C(=C\c2ccco2)SC(=S)N1c1ccccc1,16,1,-9,-2,-2,.
Cc1c(Cl)cccc1NC(=O)c1cccc(OC(F)F)c1,8,1,-1,3,-9,.
CCc1ccc(NC(=O)C(C)OC(=O)Cn2[nH]c(=O)c3ccccc3c2=O)cc1 (centres undefined),4,1,.,.,.,.
CC(C)CNC(=O)C(=O)NNC(=O)c1ccco1,4,-1,0,7,-16,.
CC1=NN(c2cc(Cl)c(S(=O)(=O)O)cc2Cl)C(=O)C1,66*,3,.,.,.,14
Cc1cc(C(=O)N/N=C/c2cccnc2)c(C)o1,41*,0,1,6,-8,12
SMILES,SENP8 block-1,SENP1 FRET inh,SENP8 block-2,SENP7 inh,SENP6 inh,SENP8 conf
CN1CCN(C(=O)c2cccc(-c3cc(O)c4ncccc4c3)c2)CC1,10,1,6,-4,-5,.
O=C(CCCCCNC(=O)N1CCn2c1nc1ccccc12)N[C@@H](Cc1ccccc1)C(=O)O,47*,2,4,2,2,12
Cc1ccoc1C(=O)NCCCNC(=O)c1occc1C,62*,1,1,-1,-4,82*
C#CCOCCOCCOCCNc1nc(N2CCN(C(=O)[C@H](CCCCN)n3cc(CN)nn3)CC2)nc(N2CCN(C(=O)[C@H](CCCCN)n3cc([C@@H](N)CC(N)=O)nn3)CC2)n1,40*,1,.,.,.,34
CC(O)/C=C/C1OC(=O)CC1Nc1ccc(C=O)cc1 (centres undefined),52*,4,-7,1,3,15
O=C(CS(=O)(=O)Cc1ccccc1)N1CCc2ccccc2C1,50*,-3,-3,-10,6,76*
CCN(CC)CCn1c(OC)cc(=O)[nH]c1=O,43*,-1,0,6,-8,7
COc1ncccc1C(=O)N1CCCC(C(=O)Nc2cccc(-c3ccc(F)cc3)c2)C1 (centres undefined),9,0,.,.,.,.
O=C1CC(O)(C(F)F)Oc2ccc3ccccc3c21 (centres undefined),-457,-5,0,8,29,.
COc1ccc(C(=O)NCc2ccc(-c3nc4ccccc4s3)cc2)cc1OC,-45,0,0,3,-12,.
O=[N+]([O-])c1ccc(N/N=C/c2c[nH]c3ccccc23)cc1,52*,-23,-18,3,-4,4
O=C(N/N=C/c1ccc([N+](=O)[O-])o1)c1cc(-c2cccc(Br)c2)nc2ccccc12,41*,-8,-5,-6,0,18
CCN(CC)S(=O)(=O)c1ccc(N2CCOCC2)c(NC(=O)C(=O)c2c(-c3ccccc3)cc3ccccn23)c1,75*,8,3,6,7,21
N#CC1(CCCN2CCCCC2)c2ccccc2CCc2ccccc21,41*,0,0,2,-11,23
COc1cc([N+](=O)[O-])cc2sc(NC(C)=O)nc12,59*,-17,-10,-2,-20,12
CCOc1ccc2[nH]c(=O)c(C(c3nnnn3Cc3ccco3)N3CCN(C)CC3)cc2c1 (centres undefined),-399,-20,-10,-10,-9,.
Cc1nnc2n(-c3ccccc3)c(=O)c3ccccc3n12,41*,4,-1,-4,3,1
O=[N+]([O-])c1ccc(NN=Cc2cccc3ccccc23)nc1,-270,-33,.,.,.,.
O=C(COc1ccccc1)NCc1cccs1,42*,-1,-9,-8,-3,12
CC1CCN(c2ccc(C(=O)NCc3ccco3)cc2[N+](=O)[O-])CC1,42*,6,-4,6,-5,28
Nc1ccc2nc(-c3ccccc3)c(-c3ccccc3)nc2c1,-221,-32,1,12,21,.
